Test results published in ChEMBL document CHEMBL4602722, “Structural Studies on the Inhibitory Binding Mode of Aromatic Coumarinic Esters to Human Kallikrein-Related Peptidase 7” (J Med Chem, 2020).
Activity calls are given as the source filed them. The rule behind the calls is not given here.

What was measured:
[1] = Stability in 100% DMSO at -20 degC for several months by ESI-MS and 1H NMR spectroscopy; assay type: physicochemical
[2] = target: Kallikrein-7 (Homo sapiens) (UniProt P49862); assay: Inhibition of N-terminal SUMO and His6-tagged human KLK7 assessed as reduction in vaspin-N-terminal cleavage using compound pre-treated KLK7 incubated for 60 mins by Coomassie-staining based SDS-PAGE method
Kallikrein-7 (Homo sapiens), sequence (P49862 30-253 limits assumed): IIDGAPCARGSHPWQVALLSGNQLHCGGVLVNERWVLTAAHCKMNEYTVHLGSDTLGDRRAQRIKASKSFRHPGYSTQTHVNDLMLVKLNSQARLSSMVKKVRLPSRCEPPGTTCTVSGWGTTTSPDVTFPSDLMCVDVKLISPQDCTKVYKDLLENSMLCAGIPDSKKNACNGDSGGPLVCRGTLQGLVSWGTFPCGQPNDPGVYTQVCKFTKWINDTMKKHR
In short: (§1)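 KLK7 was pre-treated with 1 mM compound (10 % DMSO, 37 °C, 30 min) and concentrated on a 5 kDa spin column. It was then mixed with vaspin at a 3:1 molar ratio (3.15 μM KLK7, 1.05 μM vaspin) in 50 mM Tris, 150 mM NaCl, pH 8.0 (elsewhere stated as pH 7.5) at room temperature for up to 60 min. Time-point samples were boiled 5 min in reducing SDS buffer, run on 12 % gels and Coomassie-stained.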

[3] = target: Kallikrein-7 (Homo sapiens) (UniProt P49862); assay: Inhibition of N-terminal SUMO and His6-tagged human KLK7 assessed as protease activity by measuring fluorogenic peptide substrate NFF-3 cleavage (reference value: >400 pmol/(min.ug)
[4] = target: Kallikrein-7 (Homo sapiens) (UniProt P49862); assay: Inhibition of N-terminal SUMO and His6-tagged human KLK7 expressed in Escherichia coli Rosetta (DE3) pLysS assessed as reduction in covalent KLK7-vaspin complex formation using compound pre-treated KLK7 incubated for 60 mins by Coomassie-staining based SDS-PAGE method; in short: as §1
[5] = target: Kallikrein-7 (Homo sapiens) (UniProt P49862); assay: Covalent binding affinity to of N-terminal SUMO and His6-tagged human KLK7 expressed in Escherichia coli Rosetta (DE3) pLysS assessed as compound binding to His57 of catalytic triad by mass spectrometry

| Stability [1] | inhibition [2] | Activity [3] | inhibition [4] | Activity [5] | Compound |
| --- | --- | --- | --- | --- | --- |
| Stable | inactive | < 0.1 pmol/min/µg | Active | Active | O=C(Oc1cccc(Br)c1)c1cc2cc(CCl)ccc2oc1=O |
| – | inactive | < 0.1 pmol/min/µg | Active | – | O=C(Oc1cccc(I)c1)c1cc2cc(CCl)ccc2oc1=O |
| – | inactive | < 0.1 pmol/min/µg | Active | – | O=C(Oc1cccc(Cl)c1)c1cc2cc(CCl)ccc2oc1=O |
